ChEMBL document CHEMBL3797186, “Single Residue Substitutions That Confer Voltage-Gated Sodium Ion Channel Subtype Selectivity in the NaV1.7 Inhibitory Peptide GpTx-1” (J Med Chem, 2016)
pIC50: −log10 of the molar value. Positions of bridges follow the written chain, without caps; N, C: chain ends. Residues, ends and D or L forms follow the SMILES beside them.

How the values were obtained:
[1] = target: Sodium channel protein type 5 subunit alpha (Homo sapiens, UniProt Q14524); test: Inhibition of human Nav1.5 expressed in HEK293 cells assessed as inward peak current by ion-works quattro patch clamp electrophysiology method; assay type: cell-based
Summary of the method: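 Stable HEK293 line expressing human NaV1.5, recorded by population patch clamp on the IonWorks Quattro.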

[2] = target: Sodium channel protein type 9 subunit alpha (Homo sapiens, UniProt Q15858); test: Inhibition of human Nav1.7 expressed in HEK293 cells assessed as inward peak current by ion-works quattro patch clamp electrophysiology method; assay type: cell-based
Chain of Sodium channel protein type 9 subunit alpha (Q15858 whole entry): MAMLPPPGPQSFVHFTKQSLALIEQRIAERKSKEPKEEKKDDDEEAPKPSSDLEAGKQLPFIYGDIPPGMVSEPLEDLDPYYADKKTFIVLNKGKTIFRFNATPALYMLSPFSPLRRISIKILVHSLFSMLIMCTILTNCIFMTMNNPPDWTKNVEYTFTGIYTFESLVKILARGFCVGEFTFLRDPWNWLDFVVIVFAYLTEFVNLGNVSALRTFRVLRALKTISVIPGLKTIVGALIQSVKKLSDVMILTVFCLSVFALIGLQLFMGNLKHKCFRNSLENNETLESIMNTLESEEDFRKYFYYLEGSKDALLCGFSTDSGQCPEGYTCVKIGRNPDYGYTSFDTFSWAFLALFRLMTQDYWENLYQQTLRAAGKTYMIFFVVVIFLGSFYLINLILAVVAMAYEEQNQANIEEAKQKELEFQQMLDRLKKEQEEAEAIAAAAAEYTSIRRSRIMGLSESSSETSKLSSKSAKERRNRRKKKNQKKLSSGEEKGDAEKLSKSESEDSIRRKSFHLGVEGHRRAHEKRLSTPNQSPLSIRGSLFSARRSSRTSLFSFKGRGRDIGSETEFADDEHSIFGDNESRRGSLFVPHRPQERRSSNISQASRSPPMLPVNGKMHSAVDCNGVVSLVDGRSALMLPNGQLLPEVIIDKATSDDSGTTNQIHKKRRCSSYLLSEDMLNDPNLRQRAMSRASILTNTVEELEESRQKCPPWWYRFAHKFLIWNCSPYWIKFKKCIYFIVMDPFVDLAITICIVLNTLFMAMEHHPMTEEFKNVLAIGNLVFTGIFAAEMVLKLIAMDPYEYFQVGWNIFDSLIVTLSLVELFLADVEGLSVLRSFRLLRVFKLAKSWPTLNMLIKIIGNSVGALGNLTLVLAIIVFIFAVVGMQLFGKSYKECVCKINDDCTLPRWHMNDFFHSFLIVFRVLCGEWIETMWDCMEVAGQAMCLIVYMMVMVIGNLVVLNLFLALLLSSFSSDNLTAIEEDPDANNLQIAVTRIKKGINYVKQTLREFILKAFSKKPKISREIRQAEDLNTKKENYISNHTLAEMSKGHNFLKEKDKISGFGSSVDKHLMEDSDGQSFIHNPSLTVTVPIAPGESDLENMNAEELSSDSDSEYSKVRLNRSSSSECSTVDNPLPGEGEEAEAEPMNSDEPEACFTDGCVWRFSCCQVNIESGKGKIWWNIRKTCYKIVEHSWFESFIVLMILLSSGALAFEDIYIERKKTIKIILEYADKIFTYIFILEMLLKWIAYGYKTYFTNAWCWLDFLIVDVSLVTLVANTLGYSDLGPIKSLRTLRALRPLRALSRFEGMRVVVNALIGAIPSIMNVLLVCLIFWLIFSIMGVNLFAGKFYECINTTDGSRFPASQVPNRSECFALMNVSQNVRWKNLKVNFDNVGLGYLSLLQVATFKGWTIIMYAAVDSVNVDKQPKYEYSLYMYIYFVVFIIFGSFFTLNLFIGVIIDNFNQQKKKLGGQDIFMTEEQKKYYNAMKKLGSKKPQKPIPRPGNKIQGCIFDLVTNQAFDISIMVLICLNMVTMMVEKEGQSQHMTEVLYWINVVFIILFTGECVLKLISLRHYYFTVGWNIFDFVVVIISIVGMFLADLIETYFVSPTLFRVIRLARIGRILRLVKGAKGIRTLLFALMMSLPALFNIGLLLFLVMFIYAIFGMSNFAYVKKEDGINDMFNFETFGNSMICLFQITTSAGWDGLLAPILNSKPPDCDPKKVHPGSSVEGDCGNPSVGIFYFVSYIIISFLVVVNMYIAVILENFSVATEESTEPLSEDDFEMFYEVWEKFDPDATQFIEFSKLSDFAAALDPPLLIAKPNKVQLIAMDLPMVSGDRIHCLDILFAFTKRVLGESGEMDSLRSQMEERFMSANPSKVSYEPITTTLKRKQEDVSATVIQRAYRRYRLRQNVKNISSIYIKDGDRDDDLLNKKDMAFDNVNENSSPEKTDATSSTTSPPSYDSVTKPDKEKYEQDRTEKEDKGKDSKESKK

Chain of Sodium channel protein type 5 subunit alpha (Q14524 whole entry): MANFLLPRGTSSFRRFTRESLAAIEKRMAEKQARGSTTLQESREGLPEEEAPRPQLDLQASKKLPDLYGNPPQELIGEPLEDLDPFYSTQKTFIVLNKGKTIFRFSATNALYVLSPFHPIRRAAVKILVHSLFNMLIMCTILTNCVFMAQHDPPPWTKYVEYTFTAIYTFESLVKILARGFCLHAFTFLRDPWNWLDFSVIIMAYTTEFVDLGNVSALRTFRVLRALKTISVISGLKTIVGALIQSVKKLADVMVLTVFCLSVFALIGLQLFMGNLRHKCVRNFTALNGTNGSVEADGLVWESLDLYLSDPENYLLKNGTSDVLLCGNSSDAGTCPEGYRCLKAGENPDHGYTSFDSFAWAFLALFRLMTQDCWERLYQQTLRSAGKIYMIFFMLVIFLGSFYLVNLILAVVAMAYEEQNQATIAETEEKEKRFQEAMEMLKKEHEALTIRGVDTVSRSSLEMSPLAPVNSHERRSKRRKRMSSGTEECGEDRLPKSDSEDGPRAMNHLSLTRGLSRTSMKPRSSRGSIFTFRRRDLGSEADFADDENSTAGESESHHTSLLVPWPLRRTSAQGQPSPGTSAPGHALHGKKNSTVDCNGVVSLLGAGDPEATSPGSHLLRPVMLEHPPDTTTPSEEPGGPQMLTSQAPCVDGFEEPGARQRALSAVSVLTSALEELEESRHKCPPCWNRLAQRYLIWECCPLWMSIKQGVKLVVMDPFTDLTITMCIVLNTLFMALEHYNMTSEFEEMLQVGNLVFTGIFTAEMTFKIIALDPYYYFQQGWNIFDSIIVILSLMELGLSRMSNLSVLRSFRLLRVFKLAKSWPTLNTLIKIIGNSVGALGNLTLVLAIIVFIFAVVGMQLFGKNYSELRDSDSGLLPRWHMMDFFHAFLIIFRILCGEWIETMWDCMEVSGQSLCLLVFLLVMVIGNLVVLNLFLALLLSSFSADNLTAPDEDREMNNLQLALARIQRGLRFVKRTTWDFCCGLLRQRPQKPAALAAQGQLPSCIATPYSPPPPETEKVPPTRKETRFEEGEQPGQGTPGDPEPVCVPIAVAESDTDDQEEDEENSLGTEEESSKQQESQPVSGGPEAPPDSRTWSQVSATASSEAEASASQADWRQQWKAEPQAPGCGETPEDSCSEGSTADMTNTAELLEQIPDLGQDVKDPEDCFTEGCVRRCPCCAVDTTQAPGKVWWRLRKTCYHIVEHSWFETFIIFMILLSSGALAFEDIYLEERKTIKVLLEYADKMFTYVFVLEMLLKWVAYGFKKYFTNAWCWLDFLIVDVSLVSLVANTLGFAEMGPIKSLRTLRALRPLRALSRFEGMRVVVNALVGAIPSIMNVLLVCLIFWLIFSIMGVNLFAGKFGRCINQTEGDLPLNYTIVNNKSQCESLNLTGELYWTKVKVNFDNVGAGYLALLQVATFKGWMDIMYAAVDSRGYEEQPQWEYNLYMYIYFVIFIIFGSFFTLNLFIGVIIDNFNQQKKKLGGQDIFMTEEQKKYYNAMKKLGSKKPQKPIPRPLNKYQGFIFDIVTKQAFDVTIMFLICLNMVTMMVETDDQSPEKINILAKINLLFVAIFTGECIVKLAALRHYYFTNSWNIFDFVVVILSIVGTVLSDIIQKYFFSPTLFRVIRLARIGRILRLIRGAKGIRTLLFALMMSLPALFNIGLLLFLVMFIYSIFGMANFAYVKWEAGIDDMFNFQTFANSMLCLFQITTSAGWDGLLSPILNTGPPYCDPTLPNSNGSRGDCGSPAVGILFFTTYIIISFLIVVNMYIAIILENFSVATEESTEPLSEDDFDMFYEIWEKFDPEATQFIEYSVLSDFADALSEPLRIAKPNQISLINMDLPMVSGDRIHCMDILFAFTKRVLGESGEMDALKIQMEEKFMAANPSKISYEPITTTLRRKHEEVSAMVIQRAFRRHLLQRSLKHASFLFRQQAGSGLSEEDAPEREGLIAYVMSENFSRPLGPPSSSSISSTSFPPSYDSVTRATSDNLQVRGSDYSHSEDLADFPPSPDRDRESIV

Compound	pIC50 [1]	pIC50 [2]
CC[C@H](C)[C@@H]1NC(=O)[C@@H]2CSSC[C@@H]3NC(=O)[C@H](C(C)C)NC(=O)[C@H](CC(C)C)NC(=O)[C@H](CC(N)=O)NC(=O)[C@@H]4CCCN4C(=O)[C@H](CCCNC(=N)N)NC(=O)[C@H](CSSC[C@H](NC(=O)[C@@H](N)CC(=O)O)C(=O)N[C@@H](CC(C)C)C(=O)NCC(=O)N[C@@H](Cc4ccccc4)C(=O)N[C@@H](CCSC)C(=O)N[C@@H](CCCNC(=N)N)C(=O)N[C@@H](CCCCN)C(=O)N2)NC(=O)[C@@H](CSSC[C@@H](C(=O)N[C@@H](CCCCN)C(=O)N[C@@H](Cc2ccc(O)cc2)C(=O)N[C@H](C(=O)N[C@@H](Cc2ccccc2)C(N)=O)C(C)C)NC(=O)[C@H](Cc2c[nH]c4ccccc24)NC(=O)[C@H](CCCCN)NC(=O)[C@H](Cc2cnc[nH]2)NC(=O)[C@H](C)NC(=O)[C@H](CCCNC(=N)N)NC(=O)[C@H](CO)NC3=O)NC(=O)[C@H](CCCCN)NC(=O)[C@H](CC(=O)O)NC(=O)[C@H](CC(N)=O)NC(=O)[C@H](CC(=O)O)NC(=O)[C@@H]2CCCN2C1=O	< 5.30	6.59
CC[C@H](C)[C@@H]1NC(=O)[C@H]2CSSC[C@H]3NC(=O)[C@H](C(C)C)NC(=O)[C@H](CC(C)C)NC(=O)[C@H](CC(N)=O)NC(=O)[C@@H]4CCCN4C(=O)[C@H](CCCNC(=N)N)NC(=O)[C@H](CSSC[C@H](NC(=O)[C@@H](N)CC(=O)O)C(=O)N[C@@H](CC(C)C)C(=O)NCC(=O)N[C@@H](Cc4ccccc4)C(=O)N[C@@H](CCSC)C(=O)N[C@@H](CCCNC(=N)N)C(=O)N[C@@H](CCCCN)C(=O)N2)NC(=O)[C@@H](CSSC[C@@H](C(=O)N[C@@H](C)C(=O)N[C@@H](Cc2ccc(O)cc2)C(=O)N[C@H](C(=O)N[C@@H](Cc2ccccc2)C(N)=O)C(C)C)NC(=O)[C@H](Cc2c[nH]c4ccccc24)NC(=O)[C@H](CCCCN)NC(=O)[C@H](Cc2cnc[nH]2)NC(=O)[C@H]([C@@H](C)O)NC(=O)[C@H](CCCNC(=N)N)NC(=O)[C@H](CO)NC3=O)NC(=O)[C@H](CCCCN)NC(=O)[C@H](CC(=O)O)NC(=O)[C@H](CC(N)=O)NC(=O)[C@H](CC(=O)O)NC(=O)[C@@H]2CCCN2C1=O	< 5.30	< 5.30
CC[C@H](C)[C@@H]1NC(=O)[C@@H]2CSSC[C@@H]3NC(=O)[C@H](C(C)C)NC(=O)[C@H](CC(C)C)NC(=O)[C@H](CC(N)=O)NC(=O)[C@@H]4CCCN4C(=O)[C@H](CCCNC(=N)N)NC(=O)[C@H](CSSC[C@H](NC(=O)[C@@H](N)CC(=O)O)C(=O)N[C@@H](CC(C)C)C(=O)NCC(=O)N[C@@H](Cc4ccccc4)C(=O)N[C@@H](CCCNC(=N)N)C(=O)N[C@@H](CCCNC(=N)N)C(=O)N[C@@H](CCCCN)C(=O)N2)NC(=O)[C@H](CSSC[C@@H](C(=O)N[C@@H](CCCCN)C(=O)N[C@@H](Cc2ccc(O)cc2)C(=O)N[C@H](C(=O)N[C@@H](Cc2ccccc2)C(N)=O)C(C)C)NC(=O)[C@H](Cc2c[nH]c4ccccc24)NC(=O)[C@H](CCCCN)NC(=O)[C@H](Cc2cnc[nH]2)NC(=O)[C@H]([C@@H](C)O)NC(=O)[C@H](CCCNC(=N)N)NC(=O)[C@H](CO)NC3=O)NC(=O)[C@H](CCCCN)NC(=O)[C@H](CC(=O)O)NC(=O)[C@H](CC(N)=O)NC(=O)[C@H](CC(=O)O)NC(=O)[C@@H]2CCCN2C1=O (H-DCLGFRRKCIPDNDKCCRPNLVCSRTHKWCKYVF-NH2; disulfide 2-17, 9-23, 16-30)	< 5.30	< 5.31
CC[C@H](C)[C@@H]1NC(=O)[C@@H]2CSSC[C@@H]3NC(=O)[C@H](C(C)C)NC(=O)[C@H](CC(C)C)NC(=O)[C@H](CC(N)=O)NC(=O)[C@@H]4CCCN4C(=O)[C@H](CCCNC(=N)N)NC(=O)[C@H](CSSC[C@H](NC(=O)[C@H](CC(=O)O)NC(=O)[C@@H](N)CCC(=O)O)C(=O)N[C@@H](CC(C)C)C(=O)NCC(=O)N[C@@H](Cc4ccccc4)C(=O)N[C@@H](CCSC)C(=O)N[C@@H](CCCNC(=N)N)C(=O)N[C@@H](CCCCN)C(=O)N2)NC(=O)[C@H](CSSC[C@@H](C(=O)N[C@@H](CCCCN)C(=O)N[C@@H](Cc2ccc(O)cc2)C(=O)N[C@H](C(=O)N[C@@H](Cc2ccccc2)C(N)=O)C(C)C)NC(=O)[C@H](Cc2c[nH]c4ccccc24)NC(=O)[C@H](CCCCN)NC(=O)[C@H](Cc2cnc[nH]2)NC(=O)[C@H]([C@@H](C)O)NC(=O)[C@H](CCCNC(=N)N)NC(=O)[C@H](CO)NC3=O)NC(=O)[C@H](CCCCN)NC(=O)[C@H](CC(=O)O)NC(=O)[C@H](CC(N)=O)NC(=O)[C@H](CC(=O)O)NC(=O)[C@@H]2CCCN2C1=O	< 5.30	6.57
CC[C@H](C)[C@@H]1NC(=O)[C@@H]2CSSC[C@@H]3NC(=O)[C@H](C(C)C)NC(=O)[C@H](CC(C)C)NC(=O)[C@H](CC(N)=O)NC(=O)[C@@H]4CCCN4C(=O)[C@H](CCCNC(=N)N)NC(=O)[C@H](CSSC[C@H](NC(=O)[C@@H](N)CC(=O)O)C(=O)N[C@@H](CC(C)C)C(=O)NCC(=O)N[C@@H](Cc4c[nH]c5ccccc45)C(=O)N[C@@H](CCSC)C(=O)N[C@@H](CCCNC(=N)N)C(=O)N[C@@H](CCCCN)C(=O)N2)NC(=O)[C@H](CSSC[C@@H](C(=O)N[C@@H](CCCCN)C(=O)N[C@@H](Cc2ccc(O)cc2)C(=O)N[C@H](C(=O)N[C@@H](Cc2ccccc2)C(N)=O)C(C)C)NC(=O)[C@H](Cc2c[nH]c4ccccc24)NC(=O)[C@H](CCCCN)NC(=O)[C@H](Cc2cnc[nH]2)NC(=O)[C@H]([C@@H](C)O)NC(=O)[C@H](CCCNC(=N)N)NC(=O)[C@H](CO)NC3=O)NC(=O)[C@H](CCCCN)NC(=O)[C@H](CC(=O)O)NC(=O)[C@H](CC(N)=O)NC(=O)[C@H](CC(=O)O)NC(=O)[C@@H]2CCCN2C1=O (H-DCLGWMRKCIPDNDKCCRPNLVCSRTHKWCKYVF-NH2; disulfide 2-17, 9-23, 16-30)	< 5.30	6.70
CC[C@H](C)[C@@H]1NC(=O)[C@@H]2CSSC[C@@H]3NC(=O)[C@H](C(C)C)NC(=O)[C@H](CC(C)C)NC(=O)[C@H](CC(N)=O)NC(=O)[C@@H]4CCCN4C(=O)[C@H](CCCNC(=N)N)NC(=O)[C@H](CSSC[C@H](NC(=O)[C@@H](N)CC(=O)O)C(=O)N[C@@H](CCCCN)C(=O)NCC(=O)N[C@@H](Cc4ccccc4)C(=O)N[C@@H](CCSC)C(=O)N[C@@H](CCCNC(=N)N)C(=O)N[C@@H](CCCCN)C(=O)N2)NC(=O)[C@H](CSSC[C@@H](C(=O)N[C@@H](CCCCN)C(=O)N[C@@H](Cc2ccc(O)cc2)C(=O)N[C@H](C(=O)N[C@@H](Cc2ccccc2)C(N)=O)C(C)C)NC(=O)[C@H](Cc2c[nH]c4ccccc24)NC(=O)[C@H](CCCCN)NC(=O)[C@H](Cc2cnc[nH]2)NC(=O)[C@H]([C@@H](C)O)NC(=O)[C@H](CCCNC(=N)N)NC(=O)[C@H](CO)NC3=O)NC(=O)[C@H](CCCCN)NC(=O)[C@H](CC(=O)O)NC(=O)[C@H](CC(N)=O)NC(=O)[C@H](CC(=O)O)NC(=O)[C@@H]2CCCN2C1=O (H-DCKGFMRKCIPDNDKCCRPNLVCSRTHKWCKYVF-NH2; disulfide 2-17, 9-23, 16-30)	< 5.30	6.92
